Results taken from ChEMBL document CHEMBL4138133, “2,3-Dihydro-3β-methoxy Withaferin-A Protects Normal Cells against Stress: Molecular Evidence of Its Potent Cytoprotective Activity” (J Nat Prod, 2017).
Active and inactive are the calls of the source. The calls are words filed in the database; no cut-off is given here.

Columns and labels:
[1] = tested on: TIG-3; assay: Induction of oxidative stress in human TIG3 cells assessed as increase in CARF expression level at 0.6 uM by immunoblot analysis; type: cell-based; conditions: tig-3, 0.6 µM
Procedure, shortened: (§1)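 TIG-3 cells treated with compound, lysed in NP40 buffer (centrifuged 20 min, 4 °C); 10−20 μg protein immunoblotted for indicated proteins; band quantitation from three independent experiments, Student's t or Mann−Whitney test.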

[2] = tested on: TIG-3; assay: Cytoprotective activity against H2O2-induced oxidative stress in human TIG3 cells assessed as decrease in CARF level pretreated with H2O2 for 2 hrs followed by compound addition by immuno fluorescence staining based assay; type: functional, cell-based
[3] = tested on: TIG-3; assay: Cytoprotective activity against UV irradiation-induced stress in human TIG3 cells assessed as decrease in CARF level irradiated with 50 mJ/cm2 of UV radiations followed by compound addition by immuno fluorescence staining based assay; type: functional, cell-based
[4] = tested on: WI-38; assay: Cytotoxicity against human WI38 cells assessed as cell death at 1 uM after 48 hrs relative to control; type: cell-based; conditions: wi-38, 48 h
Procedure, shortened: (§2)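 Normal human fibroblasts (TIG-3, WI38) exposed to serially increasing compound concentrations (0.15 to 50 μM) for 48 or 72 h. Viability scored against untreated control. Triplicate experiments.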

[5] = tested on: TIG-3; assay: Induction of oxidative stress in human TIG3 cells assessed as increase in GADD45alpha mRNA levels by RT-PCR analysis; type: cell-based
Procedure, shortened: (§3)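 Total RNA from treated TIG-3 cells; cDNA from 2 μg RNA; PCR 95 °C 10 min, 30 cycles (95 °C 45 s, 58 °C 1 min, 72 °C 45 s), 72 °C 10 min; products on 0.8% agarose, band densitometry; three independent experiments.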

[6] = tested on: TIG-3; assay: Cytotoxicity against human TIG3 cells assessed as decrease in ROS generation at 1.5 to 3 uM after 48 hrs; type: cell-based; conditions: tig-3, 48 h
[7] = tested on: TIG-3; assay: Induction of oxidative stress against human TIG3 cells assessed as increase in CARF mRNA levels by RT-PCR analysis; type: cell-based; procedure, shortened: as §3
[8] = tested on: TIG-3; assay: Induction of oxidative stress in human TIG3 cells assessed as increase in p53 expression level at 0.6 uM by immunoblot analysis; type: cell-based; conditions: tig-3, 0.6 µM; procedure, shortened: as §1
[9] = tested on: TIG-3; assay: Cytoprotective activity against H2O2-induced oxidative stress in human TIG3 cells assessed as increase in cell survival at 3 uM pretreated with H2O2 for 2 hrs followed by compound addition measured after 2 days by crystal violet staining based assay; type: functional
[10] = tested on: TIG-3; assay: Cytoprotective activity against H2O2-induced oxidative stress in human TIG3 cells assessed as decrease in p53 level pretreated with H2O2 for 2 hrs followed by compound addition by immuno fluorescence staining based assay; type: functional, cell-based
[11] = tested on: TIG-3; assay: Induction of apoptosis in human TIG3 cells assessed as increase in Bax levels at 0.3 to 3 uM by immunoblot analysis; type: cell-based; conditions: tig-3, 3 µM
Procedure, shortened: (§4)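 TIG-3 cells treated with compound without added stress. Lysed in NP40 buffer; 10−20 μg protein immunoblotted for Bcl-2 and Bax. Band intensities quantified from three independent sets.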

[12] = target: RAC-alpha serine/threonine-protein kinase (Homo sapiens) (UniProt P31749); assay: Induction of AKT-mediated beta-catenin expression level in H2O2 treated human TIG3 cells at 0.3 uM pretreated with H2O2 for 2 hrs followed by compound addition by immunoblot analysis
RAC-alpha serine/threonine-protein kinase (Homo sapiens), sequence (P31749 whole entry): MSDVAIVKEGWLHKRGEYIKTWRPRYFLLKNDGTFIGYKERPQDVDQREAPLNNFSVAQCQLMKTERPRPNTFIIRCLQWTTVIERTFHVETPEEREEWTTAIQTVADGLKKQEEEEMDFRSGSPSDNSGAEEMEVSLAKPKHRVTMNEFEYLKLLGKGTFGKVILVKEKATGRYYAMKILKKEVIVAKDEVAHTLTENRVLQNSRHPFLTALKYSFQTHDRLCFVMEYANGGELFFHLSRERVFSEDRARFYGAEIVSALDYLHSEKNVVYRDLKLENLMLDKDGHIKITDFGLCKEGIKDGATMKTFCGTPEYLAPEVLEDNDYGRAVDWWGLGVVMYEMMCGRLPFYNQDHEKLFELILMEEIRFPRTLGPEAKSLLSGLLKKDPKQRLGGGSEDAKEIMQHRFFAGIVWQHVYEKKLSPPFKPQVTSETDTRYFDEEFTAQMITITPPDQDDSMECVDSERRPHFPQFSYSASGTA
Procedure, shortened: (§5)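 TIG-3 cells stressed with H2O2 (500 μM, 2 h), then recovered in medium containing 0.3 or 0.6 μM compound. Lysed in NP40 buffer; 10−20 μg protein immunoblotted for pAkt Ser473, p-p38 Thr180/Tyr182, p-p44/42 Thr202/Tyr204, β-catenin, survivin, Bcl-2 or full-length PARP-1. Triplicate experiments.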

[13] = tested on: TIG-3; assay: Cytoprotective activity against UV irradiation-induced stress in human TIG3 cells assessed as decrease in p53 level irradiated with 50 mJ/cm2 of UV radiations followed by compound addition by immuno fluorescence staining based assay; type: functional, cell-based
[14] = organism: Homo sapiens; assay: Induction of AKT/p38/p44 MAPK-mediated survivin expression level in H2O2 treated human TIG3 cells at 0.3 uM pretreated with H2O2 for 2 hrs followed by compound addition by immunoblot analysis; procedure, shortened: as §5
[15] = tested on: TIG-3; assay: Cytoprotective activity against H2O2-induced oxidative stress in human TIG3 cells assessed as increase in Bcl2 level at 0.3 uM pretreated with H2O2 for 2 hrs followed by compound addition by immunoblot analysis; type: functional, cell-based; procedure, shortened: as §5
[16] = tested on: TIG-3; assay: Cytotoxicity against human TIG3 cells assessed as induction of senescence at 64 population doubling at 0.1 uM; type: cell-based; conditions: tig-3, 0.1 µM
[17] = tested on: TIG-3; assay: Cytotoxicity against human TIG3 cells assessed as inhibition of colony formation at 0.1 to 0.3 uM by crystal violet staining based assay; type: cell-based; conditions: tig-3, 0.3 µM
Procedure, shortened: (§6)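 Cells seeded at 500 per well and grown about 2 weeks in compound-supplemented medium, with medium changed every fourth day. Colonies fixed, stained and counted. Triplicate; Student's t test.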

[18] = tested on: WI-38; assay: Cytotoxicity against human WI38 cells assessed as inhibition of colony formation at 0.1 to 0.3 uM by crystal violet staining based assay; type: cell-based; conditions: wi-38, 0.3 µM; procedure, shortened: as §6
[19] = tested on: TIG-3; assay: Cytoprotective activity against H2O2-induced oxidative stress in human TIG3 cells assessed as increase in full length PARP level at 0.3 uM pretreated with H2O2 for 2 hrs followed by compound addition by immunoblot analysis; type: functional, cell-based; procedure, shortened: as §5
[20] = target: Mitogen-activated protein kinase 1 (Homo sapiens) (UniProt P28482); assay: Induction of ERK2 phosphorylation at Tyr204 residues in H2O2 treated human TIG3 cells at 0.3 uM pretreated with H2O2 for 2 hrs followed by compound addition by immunoblot analysis; procedure, shortened: as §5
Mitogen-activated protein kinase 1 (Homo sapiens), sequence (P28482 whole entry): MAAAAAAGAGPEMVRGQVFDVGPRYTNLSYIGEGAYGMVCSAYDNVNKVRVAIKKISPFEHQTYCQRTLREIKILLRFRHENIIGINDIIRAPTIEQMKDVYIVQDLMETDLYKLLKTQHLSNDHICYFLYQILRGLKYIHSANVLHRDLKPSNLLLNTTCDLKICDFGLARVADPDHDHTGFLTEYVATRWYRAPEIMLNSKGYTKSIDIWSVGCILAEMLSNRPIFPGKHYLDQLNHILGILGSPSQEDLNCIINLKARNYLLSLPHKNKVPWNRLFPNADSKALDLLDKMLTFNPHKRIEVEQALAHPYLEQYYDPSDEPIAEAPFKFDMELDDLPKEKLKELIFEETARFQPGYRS

[21] = target: Mitogen-activated protein kinase 3 (Homo sapiens) (UniProt P27361); assay: Induction of ERK1 phosphorylation at Thr202 residues in H2O2 treated human TIG3 cells at 0.3 uM pretreated with H2O2 for 2 hrs followed by compound addition by immunoblot analysis; procedure, shortened: as §5
Mitogen-activated protein kinase 3 (Homo sapiens), sequence (P27361 whole entry): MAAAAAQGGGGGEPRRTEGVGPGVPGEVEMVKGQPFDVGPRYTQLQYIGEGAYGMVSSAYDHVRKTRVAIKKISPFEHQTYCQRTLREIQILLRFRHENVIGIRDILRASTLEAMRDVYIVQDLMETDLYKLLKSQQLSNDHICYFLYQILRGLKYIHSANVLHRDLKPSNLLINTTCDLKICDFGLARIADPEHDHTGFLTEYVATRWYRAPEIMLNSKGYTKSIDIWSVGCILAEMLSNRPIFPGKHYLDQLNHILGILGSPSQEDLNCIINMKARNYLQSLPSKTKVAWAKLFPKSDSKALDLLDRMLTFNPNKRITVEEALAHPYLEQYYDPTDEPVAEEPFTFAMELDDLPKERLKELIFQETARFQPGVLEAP

[22] = tested on: TIG-3; assay: Cytotoxicity against human TIG3 cells assessed as cell death at 1 uM after 48 hrs relative to control; type: cell-based; conditions: tig-3, 48 h; procedure, shortened: as §2
[23] = target: MAP kinase p38 (Homo sapiens) (UniProt O15264+Q15759+Q16539+P53778); assay: Induction of p38 MAPK phosphorylation at Thr180/Tyr182 residues in H2O2 treated human TIG3 cells at 0.3 uM pretreated with H2O2 for 2 hrs followed by compound addition by immunoblot analysis; procedure, shortened: as §5
[24] = tested on: TIG-3; assay: Effect on mortalin expression level in human TIG3 cells at 0.3 to 3 uM by immuno fluorescence analysis; type: ADME, cell-based; conditions: tig-3, 3 µM
Procedure, shortened: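 Methanol-fixed (chilled absolute methanol) TIG-3 fibroblasts treated with Wi-A or 3βmWi-A; immunofluorescence staining with antibodies, imaged by epifluorescence microscopy; signal quantitated from three independent experiments.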

[25] = tested on: TIG-3; assay: Cytotoxicity against human TIG3 cells assessed as cell death at 0.6 uM; type: cell-based; conditions: tig-3, 0.6 µM
Procedure, shortened: (§7)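 Phase-contrast microscopy of morphology of control and treated normal human TIG-3 fibroblasts.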

[26] = tested on: TIG-3; assay: Induction of apoptosis in human TIG3 cells assessed as decrease in Bcl2 levels at 0.3 to 3 uM by immunoblot analysis; type: cell-based; conditions: tig-3, 3 µM; procedure, shortened: as §4
[27] = target: RAC-alpha serine/threonine-protein kinase (Homo sapiens) (UniProt P31749); assay: Induction of Akt phosphorylation at Ser473 residues in H2O2 treated human TIG3 cells at 0.3 uM pretreated with H2O2 for 2 hrs followed by compound addition by immunoblot analysis; procedure, shortened: as §5
[28] = tested on: TIG-3; assay: Decrease in keap1 expression level in human TIG3 cells at 0.3 to 3 uM by immunoblot analysis; type: ADME, cell-based; conditions: tig-3, 3 µM; procedure, shortened: as §1
[29] = tested on: TIG-3; assay: Cytotoxicity against human TIG3 cells assessed as induction of morphological changes at 0.3 to 1.5 uM after 48 hrs by phase contrast microscopy; type: cell-based; conditions: tig-3, 48 h; procedure, shortened: as §7
[30] = tested on: TIG-3; assay: Decrease in Nrf2 expression level in human TIG3 cells at 0.3 to 3 uM by immunoblot analysis; type: ADME, cell-based; conditions: tig-3, 3 µM; procedure, shortened: as §1

Question: `CC1=C(CO)C(=O)O[C@@H]([C@@H](C)[C@H]2CC[C@H]3[C@@H]4C[C@H]5O[C@]56[C@@H](O)C=CC(=O)[C@]6(C)[C@H]4CC[C@]23C)C1` [WITHAFERIN A] was tested. Which Activity [1] did it give?
Answer: Its Activity is “Toxic”.

Question: And the Activity [2]?
Answer: Its Activity is “inactive”.

Question: What about the Activity [3] of the same compound?
Answer: The Activity was “inactive”.

Question: What about the Activity [4] of the same compound?
Answer: The Activity was 90%.

Question: What about the Activity [5] of the same compound?
Answer: Its Activity is “Toxic”.

Question: And the Activity [6]?
Answer: The Activity was “Toxic”.

Question: And the Activity [7]?
Answer: The Activity was “Toxic”.

Question: What about the Activity [8] of the same compound?
Answer: Its Activity is “Toxic”.

Question: And the Activity [9]?
Answer: Its Activity is “inactive”.

Question: And the Activity [10]?
Answer: The Activity was “inactive”.

Question: And the Activity [11]?
Answer: Its Activity is “Toxic”.

Question: What about the Activity [12] of the same compound?
Answer: The Activity was “Active”.

Question: What about the Activity [13] of the same compound?
Answer: The Activity was “inactive”.

Question: And the Activity [14]?
Answer: Its Activity is “Active”.

Question: And the Activity [15]?
Answer: Its Activity is “inactive”.

Question: And the Activity [16]?
Answer: The Activity was “Toxic”.

Question: What about the Activity [17] of the same compound?
Answer: The Activity was “Toxic”.

Question: And the Activity [18]?
Answer: Its Activity is “Toxic”.

Question: And the Activity [19]?
Answer: Its Activity is “inactive”.

Question: And the Activity [20]?
Answer: The Activity was “Active”.

Question: What about the Activity [21] of the same compound?
Answer: Its Activity is “Active”.

Question: What about the Activity [22] of the same compound?
Answer: Its Activity is 90%.

Question: What about the Activity [23] of the same compound?
Answer: The Activity was “Active”.

Question: What about the Activity [24] of the same compound?
Answer: Its Activity is “Toxic”.

Question: What about the Activity [25] of the same compound?
Answer: The Activity was “Toxic”.

Question: And the Activity [26]?
Answer: Its Activity is “Toxic”.

Question: And the Activity [27]?
Answer: The Activity was “Active”.

Question: What about the Activity [28] of the same compound?
Answer: Its Activity is “Toxic”.

Question: And the Activity [29]?
Answer: The Activity was “Toxic”.

Question: And the Activity [30]?
Answer: The Activity was “Toxic”.
